Results gathered from unrelated publications.
Each line is one published result; the experiments were not run side by side.
Target: Muscle, skeletal receptor tyrosine-protein kinase (MUSK, Homo sapiens, UniProt O15146)
Residues used in one study (O15146 24-869): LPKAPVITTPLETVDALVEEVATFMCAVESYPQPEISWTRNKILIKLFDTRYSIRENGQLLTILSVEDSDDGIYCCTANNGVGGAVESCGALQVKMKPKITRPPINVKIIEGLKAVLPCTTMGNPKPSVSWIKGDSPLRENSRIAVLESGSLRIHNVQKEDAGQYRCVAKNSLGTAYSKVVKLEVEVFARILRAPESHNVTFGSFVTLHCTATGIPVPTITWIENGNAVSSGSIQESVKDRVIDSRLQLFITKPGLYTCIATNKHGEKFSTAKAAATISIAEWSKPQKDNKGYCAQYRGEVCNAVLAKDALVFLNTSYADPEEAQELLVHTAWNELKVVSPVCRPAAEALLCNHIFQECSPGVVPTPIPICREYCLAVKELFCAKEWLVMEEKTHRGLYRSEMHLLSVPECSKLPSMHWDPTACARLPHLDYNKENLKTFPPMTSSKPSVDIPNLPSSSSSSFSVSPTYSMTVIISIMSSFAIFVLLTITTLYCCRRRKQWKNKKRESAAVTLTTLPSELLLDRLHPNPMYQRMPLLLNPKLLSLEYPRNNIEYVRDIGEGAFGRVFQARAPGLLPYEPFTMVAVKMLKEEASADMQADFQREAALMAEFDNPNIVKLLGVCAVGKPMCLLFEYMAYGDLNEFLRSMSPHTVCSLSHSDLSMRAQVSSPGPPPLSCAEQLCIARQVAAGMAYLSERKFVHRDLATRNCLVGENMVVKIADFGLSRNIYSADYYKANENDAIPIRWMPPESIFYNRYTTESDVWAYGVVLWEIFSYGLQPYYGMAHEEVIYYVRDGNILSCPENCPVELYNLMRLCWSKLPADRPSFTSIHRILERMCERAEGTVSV

effect on | method | concentration | remaining binding [%] | Compound
binding | competition with immobilised ligand | 1 µM | 90 | CNC(=O)[C@@H]1CC[C@@H](n2c(-c3ccc4cnccc4c3)nc3ccc(C(=O)NCc4cccc(C(N)=O)c4)cc32)C1
cell-free assay | competition with immobilised ligand | 1 µM | 98 | O=C(NS(=O)(=O)c1ccc(NCC2CCOCC2)c([N+](=O)[O-])c1)c1ccc(N2CCN(Cc3ccc(C(F)(F)F)cc3-c3ccc(Cl)cc3)CC2)cc1Oc1cnc2[nH]ccc2c1
binding | competition with immobilised ligand | 0.1 µM | 68 | C[C@@H](c1ccc(-n2cnc3c(N)ncnc32)cc1)N1CCc2nn(C)c(Cc3ccccc3)c2C1=O
cell-free assay | competition with immobilised ligand | 1 µM | 88 | CO[C@@H](C)c1c(Nc2ccc([C@@H](N(C)C(=O)C3CCS(=O)(=O)CC3)C(F)(F)F)cc2)cnc2cc(Cl)nn12
binding | competition with immobilised ligand | 1 µM | 88 | O=C(Nc1c[nH]nc1C(=O)NC1CCNCC1)c1cc(F)cc(F)c1
cell-free assay | competition with immobilised ligand | 1 µM | 100 | O=C1CCc2cc(Nc3cc(OC4CCOCC4)c([N+](=O)[O-])cc3Cl)ccc2N1
binding | – | 1 µM | 80 | c1cnn2ncc(-c3ccnc(N4CCC45COC5)n3)c2c1
binding | competition with immobilised ligand | 1 µM | 97 | COc1cnc(Nc2cccc(S(N)(=O)=O)c2)nc1N1CCN(c2ccccc2)CC1
cell-free assay | competition with immobilised ligand | 1 µM | 94 | CCS(=O)(=O)c1cc2cc(C[C@](O)(CC(C)(C)c3ccc(F)cc3C(N)=O)C(F)(F)F)[nH]c2cn1
binding | – | 1 µM | 100 | CN(C)c1ncc(F)c(-c2cnn3ncccc23)n1
binding | competition with immobilised ligand | 1 µM | 57 | O=C(c1ccc(Nc2ncc(Cl)c(-c3ccc(Cl)s3)n2)cc1)N1CCC(N2CCCC2)CC1
cell-free assay | competition with immobilised ligand | 5 µM | 99 | FC(F)(F)Oc1cccc(-c2cnc3ccc(-c4ccncc4)nn23)c1
binding | – | 1 µM | 93 | COc1ccnn2ncc(-c3ccnc(N(C)C)n3)c12
binding | competition with immobilised ligand | 1 µM | 77 | O=C(NCCCN1CCOCC1)c1ccc(Nc2nccc(-c3cc4ccccc4s3)n2)cc1
binding | – | 1 µM | 80 | C[C@H]1CCN(c2nccc(-c3cnn4ncccc34)n2)C1
cell-free assay | competition with immobilised ligand | 1 µM | 100 | CN([C@@H]1CCc2c(CC(=O)O)c3cc(S(C)(=O)=O)ccc3n2C1)S(=O)(=O)c1ccc(F)cc1
binding | – | 1 µM | 100 | N[C@H]1CCN(c2nccc(-c3cnn4ncccc34)n2)C1
cell-free assay | competition with immobilised ligand | 1 µM | 94 | COc1ccc2c(c1)O[C@@H](c1ccc(OC)c(OC)c1)C[C@H]2NC(=O)C1(c2ccc3c(c2)OC(F)(F)O3)CC1
binding | – | 1 µM | 92 | CN(C)c1nccc(-c2cnn3ncccc23)n1
binding | competition with immobilised ligand | 10 µM | 86 | c1cncc(-c2cccc(Nc3nccc(NC4CCCCC4)n3)c2)c1
cell-free assay | competition with immobilised ligand | 1 µM | 100 | FC(F)(F)c1ccc2c(c1)nc(-c1cccnc1)n2C1CC1
binding | competition with immobilised ligand | 1 µM | 24 | O=C(c1ccc(Nc2ncc(Cl)c(-c3cc4ccccc4s3)n2)cc1)N1CCC(N2CCCC2)CC1
